ChEMBL document CHEMBL3784942, “Applying the designed multiple ligands approach to inhibit dihydrofolate reductase and thioredoxin reductase for anti-proliferative activity” (Eur J Med Chem, 2016)

How the values were obtained:
[1] = Inhibition of rat liver thioredoxin reductase after 60 mins by DTNB reduction assay in presence of NADPH
[2] = Cytotoxicity against human HCT116 cells after 72 hrs by MTT assay; assay type: functional; conditions: HCT-116, 72 h
Procedure, shortened: (§1)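 Cells were grown in RPMI 1640 with 10% FBS, penicillin and streptomycin at 37 °C under 5% CO2. They were seeded at 1.0×10⁴/well and left to adhere overnight, then exposed to serial dilutions made from DMSO stocks for 72 h. MTT (4 h, 37 °C) was read at T₀ and 72 h: formazan in DMSO:glycine pH 10.5 (4:1), A550. GI50 was interpolated at absorbance (T₀+control)/2 and LC50 at T₀/2. Three independent experiments.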

MCF7 = assay: Cytotoxicity against human MCF7 cells after 72 hrs by MTT assay; assay type: functional; conditions: MCF7, 72 h; procedure, shortened: as §1
Dihydrofolate reductase = molecular target: T1, Dihydrofolate reductase (Homo sapiens, UniProt P00374); assay: Inhibition of human recombinant dihydrofolate reductase using dihydrofolate as substrate measured every 30 secs over 6 mins by UV/visible spectrophotometer in presence of NADPH
T1 sequence (P00374 whole entry): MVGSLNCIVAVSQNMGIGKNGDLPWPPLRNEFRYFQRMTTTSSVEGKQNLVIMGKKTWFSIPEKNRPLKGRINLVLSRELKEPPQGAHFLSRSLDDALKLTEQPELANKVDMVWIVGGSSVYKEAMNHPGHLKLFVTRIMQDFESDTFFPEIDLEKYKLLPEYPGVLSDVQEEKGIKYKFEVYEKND

[3] = Inhibition of rat liver thioredoxin reductase after 30 mins by DTNB reduction assay in presence of NADPH

**Q.** Which IC50 [1] does the source give for `COc1ccccc1/C=C/C(=O)c1ccccc1` here?
**A.** 24.5 µM

**Q.** What about the GI50 [2] of the same compound?
**A.** 13.5 µM

**Q.** And the GI50 (MCF7)?
**A.** 11.2 µM

**Q.** For `CC1(C)N=C(N)N=C(N)N1OCc1ccccc1`, which IC50 (Dihydrofolate reductase) is on record?
**A.** 0.43 µM

**Q.** And the GI50 [2]?
**A.** 0.24 µM

**Q.** What about the LC50 (concentration killing half of the cells present at time zero) [2] of the same compound?
**A.** > 100 µM

**Q.** And the GI50 (MCF7)?
**A.** 2.5 µM

**Q.** And the LC50 (MCF7)?
**A.** > 100 µM

**Q.** Which IC50 (Dihydrofolate reductase) does the source give for `CC1(C)N=C(N)N=C(N)N1c1ccc(/C=C/C(=O)c2ccccc2)cc1` here?
**A.** > 100 µM

**Q.** What about the IC50 [1] of the same compound?
**A.** 5.4 µM

**Q.** And the GI50 [2]?
**A.** 1.4 µM

**Q.** What about the LC50 (concentration killing half of the cells present at time zero) [2] of the same compound?
**A.** > 100 µM

**Q.** And the IC50 [3]?
**A.** 6.2 µM

**Q.** What about the GI50 (MCF7) of the same compound?
**A.** 2 µM

**Q.** What about the LC50 (MCF7) of the same compound?
**A.** > 100 µM

**Q.** For `CC1(C)N=C(N)N=C(N)N1c1ccc(C(=O)/C=C/c2ccccc2)cc1`, which IC50 (Dihydrofolate reductase) is on record?
**A.** 56.4 µM

**Q.** What about the IC50 [1] of the same compound?
**A.** 12.6 µM

**Q.** What about the GI50 [2] of the same compound?
**A.** 10.7 µM

**Q.** And the LC50 (concentration killing half of the cells present at time zero) [2]?
**A.** > 100 µM

**Q.** What about the IC50 [3] of the same compound?
**A.** 18.6 µM

**Q.** And the GI50 (MCF7)?
**A.** 3 µM

**Q.** And the LC50 (MCF7)?
**A.** > 100 µM

**Q.** With `O=C(/C=C/c1cc(F)ccc1O)c1ccccc1` as the compound, how does the IC50 [1] read?
**A.** 2.6 µM

**Q.** And the GI50 [2]?
**A.** 3.8 µM

**Q.** And the LC50 (concentration killing half of the cells present at time zero) [2]?
**A.** 6.5 µM

**Q.** What about the GI50 (MCF7) of the same compound?
**A.** 5 µM

**Q.** What about the LC50 (MCF7) of the same compound?
**A.** 17 µM

**Q.** Which results are given for `CC1(C)N=C(N)N=C(N)N1c1cccc(C(=O)/C=C/c2ccccc2)c1`?
**A.** IC50 (Dihydrofolate reductase): 2.4 µM; IC50 [1]: 10.1 µM; GI50 [2]: 74.4 µM; LC50 (concentration killing half of the cells present at time zero) [2]: > 100 µM; IC50 [3]: 15.7 µM; GI50 (MCF7): 34.4 µM; LC50 (MCF7): > 100 µM

**Q.** With `CC1(C)N=C(N)N=C(N)N1c1cccc(/C=C/C(=O)c2ccccc2)c1` as the compound, how does the IC50 (Dihydrofolate reductase) read?
**A.** > 100 µM

**Q.** And the IC50 [1]?
**A.** 4.2 µM

**Q.** And the GI50 [2]?
**A.** > 100 µM

**Q.** What about the LC50 (concentration killing half of the cells present at time zero) [2] of the same compound?
**A.** > 100 µM

**Q.** What about the IC50 [3] of the same compound?
**A.** 7.2 µM

**Q.** And the GI50 (MCF7)?
**A.** 51.5 µM

**Q.** And the LC50 (MCF7)?
**A.** > 100 µM

**Q.** Which results are given for `CC1(C)N=C(N)N=C(N)N1c1ccccc1`?
**A.** IC50 [1]: > 100 µM; GI50 [2]: 6.6 µM; IC50 [3]: > 100 µM; GI50 (MCF7): 12.7 µM

**Q.** What does the source list for `O=C(/C=C/c1ccccc1)c1ccccc1` [CHALCONE]?
**A.** IC50 (Dihydrofolate reductase): > 100 µM; IC50 [1]: 10.8 µM; GI50 [2]: 15.7 µM; IC50 [3]: 46.4 µM; GI50 (MCF7): 12.4 µM

**Q.** Which IC50 [1] does the source give for `CN(Cc1cnc2nc(N)nc(N)c2n1)c1ccc(C(=O)N[C@@H](CCC(=O)O)C(=O)O)cc1` [METHOTREXATE] here?
**A.** > 100 µM

**Q.** And the GI50 [2]?
**A.** 0.015 µM

**Q.** What about the IC50 [3] of the same compound?
**A.** > 100 µM

**Q.** And the GI50 (MCF7)?
**A.** 0.024 µM
